pIC50: −log10 of the molar value.
Assays:
[1] = Clearance in Wistar Han rat blood at 3.1 mg/kg, po or 1 mg/kg, iv measured upto 24 hrs by LC-MS/MS analysis; format: ADME, organism-based; settings: whole blood
How it was run: (§1)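 Male Wistar Han rats and beagle dogs were dosed iv as a 1 h infusion in DMSO with 10% (w/v) Kleptose HPB in saline (2%:98% or 5%:95% v/v). Oral doses were given in 1% (w/v) methylcellulose (400 cps) aqueous suspension. Oral values are means of n = 3 and iv values n = 1 unless otherwise noted.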

[2] = Volume of distribution at steady state in Wistar Han rat at 3.1 mg/kg, po or 1 mg/kg, iv measured upto 24 hrs by LC-MS/MS analysis; format: ADME, organism-based; settings: in vivo, read-out: Vdss; how it was run: as §1
[3] = Unbound clearance in Beagle dog blood at 1.5 mg/kg, po or 0.4 mg/kg, iv measured upto 24 hrs by LC-MS/MS analysis; format: ADME, organism-based, Canis lupus familiaris; settings: in vivo; how it was run: as §1
[4] = Intrinsic clearance in human hepatocytes measured after 120 mins by LC-MS/MS analysis; format: ADME, cell-based, Hepatocyte; settings: 2 h
[5] = Clearance in Beagle dog blood at 1.5 mg/kg, po or 0.4 mg/kg, iv measured upto 24 hrs by LC-MS/MS analysis; format: ADME, organism-based, Canis lupus familiaris; settings: whole blood; how it was run: as §1
[6] = Lipophilicity, logD of compound at pH 7.4 by Chromatography; format: physicochemical; settings: buffer
[7] = molecular target: T1, Bromodomain-containing protein 4 (Homo sapiens, UniProt O60885); experiment: Inhibition of BRD4 BD1 (unknown origin) measured by TR-FRET assay
[8] = Unbound volume of distribution at steady state in Wistar Han rat at 3.1 mg/kg, po or 1 mg/kg, iv measured upto 24 hrs by LC-MS/MS analysis; format: ADME, organism-based; settings: in vivo; how it was run: as §1
[9] = Half-life in Wistar Han rat at 3.1 mg/kg, po or 1 mg/kg, iv measured upto 24 hrs by LC-MS/MS analysis; format: ADME, organism-based; settings: in vivo; how it was run: as §1
[10] = Unbound fraction in Wistar Han rat at 3.1 mg/kg, po or 1 mg/kg, iv measured upto 24 hrs by LC-MS/MS analysis; format: ADME, organism-based; settings: in vivo
[11] = Oral bioavailability in Wistar Han rat at 3.1 mg/kg measured upto 24 hrs by LC-MS/MS analysis; format: ADME, organism-based; settings: in vivo; how it was run: as §1
[12] = Intrinsic clearance in dog hepatocytes incubated upto 45 mins by LC-MS/MS analysis; format: ADME, cell-based, Canis lupus familiaris, Hepatocyte; settings: 0.75 h
[13] = Volume of distribution at steady state in Beagle dog at 1.5 mg/kg, po or 0.4 mg/kg, iv measured upto 24 hrs by LC-MS/MS analysis; format: ADME, organism-based, Canis lupus familiaris; settings: in vivo, read-out: Vdss; how it was run: as §1
[14] = molecular target: T1, Bromodomain-containing protein 4; experiment: Inhibition of BRD4 BD2 (unknown origin) measured by TR-FRET assay
[15] = Intrinsic clearance in rat hepatocytes after 60 mins by LC-MS/MS analysis; format: ADME, cell-based, Hepatocyte; settings: 1 h
[16] = Artificial membrane permeability of the compound; format: ADME; settings: PAMPA; read-out: permeability
[17] = molecular target: C-C motif chemokine 2 (Homo sapiens, UniProt P13500); experiment: Inhibition of MCP-1 in LPS-stimulated human whole blood incubate for 24 hrs by immuno assay; format: tissue-based
Chain of C-C motif chemokine 2 (P13500 whole entry): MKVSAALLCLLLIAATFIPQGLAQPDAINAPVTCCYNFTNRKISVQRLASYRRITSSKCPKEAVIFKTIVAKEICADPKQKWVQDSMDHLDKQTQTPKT

[18] = Unbound fraction in Beagle dog at 1.5 mg/kg, po or 0.4 mg/kg, iv measured upto 24 hrs by LC-MS/MS analysis; format: ADME, organism-based, Canis lupus familiaris; settings: in vivo
[19] = Solubility of the compound at pH 6.5 in fast state simulated intestinal fluid incubated for 16 hrs by HPLC analysis; format: physicochemical; settings: fasted state simulated intestinal fluid
[20] = Half-life in Beagle dog at 1.5 mg/kg, po or 0.4 mg/kg, iv measured upto 24 hrs by LC-MS/MS analysis; format: ADME, organism-based, Canis lupus familiaris; settings: in vivo; how it was run: as §1
[21] = Unbound volume of distribution at steady state in Beagle dog at 1.5 mg/kg, po or 0.4 mg/kg, iv measured upto 24 hrs by LC-MS/MS analysis; format: ADME, organism-based, Canis lupus familiaris; settings: in vivo; how it was run: as §1
[22] = Unbound clearance in Wistar Han rat blood at 3.1 mg/kg, po or 1 mg/kg, iv measured upto 24 hrs by LC-MS/MS analysis; format: ADME, organism-based; settings: in vivo; how it was run: as §1
[23] = Oral bioavailability in Beagle dog at 1.5 mg/kg measured upto 24 hrs by LC-MS/MS analysis; format: ADME, organism-based, Canis lupus familiaris; settings: in vivo; how it was run: as §1

clearance [1]: 19 mL/min/kg | Vd [2]: 1.1 L/kg | CL free [3]: 87 mL/min/kg | CLH [4]: < 0.45 mL/min/g | clearance [5]: 45 mL/min/kg | chromatographic logD [6]: 1.3 | pIC50 [7]: 7.50 | Vduss [8]: 1.8 L/kg | half-life [9]: 58.2 min | Fu [10]: 0.61 | bioavailability [11]: 66% | CLH [12]: 1.12 mL/min/g | Vd [13]: 1.7 L/kg | pIC50 [14]: 7.50 | CLH [15]: < 0.8 mL/min/g | Papp [16]: 3.1 ×10⁻⁶ cm/s | pIC50 [17]: 7.40 | Fu [18]: 0.52 | solubility at 16 h [19]: > 1000 µg/mL | half-life [20]: 30 min | Vduss [21]: 3.3 L/kg | CL free [22]: 31 mL/min/kg | bioavailability [23]: 39%
SMILES: C[C@H]1C(=O)N(C)C=C(c2cnn(C)c2)c2cc([C@H](O)CO)ccc21

From ChEMBL document CHEMBL5214999, “Identification and Optimization of a Ligand-Efficient Benzoazepinone Bromodomain and Extra Terminal (BET) Family Acetyl-Lysine Mimetic into the Oral Candidate Quality Molecule I-BET432” (J Med Chem, 2022)
